The test system of test [1] is Plasmodium falciparum. The test can be described thus: Antimalarial activity against Plasmodium falciparum 3D7. The class given is functional. Conditions: Plasmodium falciparum, 3D7; read-out: ED50 (the source's name). Summed up:
(§1)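 Asynchronous culture in type A+ erythrocytes at 0.5% parasitemia and 0.5% hematocrit, grown in RPMI-1640 with 20% heat-inactivated human A+ plasma. Compound was serially diluted from a top final 5 µM, with DMSO vehicle as 100% growth. Plates ran 48 h at 37 °C under 5% CO2/5% O2/90% N2, then [3H]-hypoxanthine (0.3 µCi) for 24 h. Filter-harvested counts were corrected for the uninfected-RBC background. ED50 by linear regression; duplicates averaged.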

Test [2] has as its system Plasmodium falciparum. Description: Inhibition of Plasmodium falciparum protein farnesyltransferase at 0.5 nM by scintillation proximity assay. A general note: SPA uses beads or plates that emit light when radiolabelled molecules are held near them.
Test [3] concerns Plasmodium falciparum. Description: Inhibition of Plasmodium falciparum protein farnesyltransferase at 5 nM by scintillation proximity assay.
Test [4] has as its system Plasmodium falciparum. The test can be described thus: Inhibition of Plasmodium falciparum protein farnesyltransferase at 50 nM by scintillation proximity assay.
Test [5] deals with Plasmodium falciparum. Description: Antimalarial activity against Plasmodium falciparum K1. The class given is functional. Conditions: Plasmodium falciparum, K1; read-out: ED50 (the source's name). Summed up: as §1

Molecules are shown by their SMILES.

The inhibition is the relative decrease from the control value, in per cent. Read a low inhibition as a response near the control. Regarding `Cn1cncc1CN1CC(N(CCc2ccccc2F)S(=O)(=O)c2ccccn2)Cc2cc(C#N)ccc21` (stereo not given), the figures for the EC50 in test [1] and in test [5] were 0.12 µM and 0.6 µM, respectively. Also, the inhibition is 22% in test [2], 81% in test [3] and 98% in test [4].

For `Cn1cnc(S(=O)(=O)N(CCc2ccccc2F)C2Cc3cc(C#N)ccc3N(Cc3cncn3C)C2)c1` (stereo not given), the EC50 in test [1] and in test [5] was 0.016 µM each time. Moreover, the inhibition in test [2] was 43%; in test [3], 98%; in test [4], 100%.

Turning to `Cn1cncc1CN1CC(N(Cc2ocnc2-c2ccccc2)S(=O)(=O)c2ccccn2)Cc2cc(C#N)ccc21` (stereo not given), the EC50 in test [1] came to 0.051 µM; in test [5] it was 0.21 µM. Moreover, the inhibition turned out to be 19% in test [2], 82% in test [3] and 98% in test [4].

Regarding `Cn1cncc1CN1CC(N(CC2CCN(C(=O)c3ccco3)CC2)S(=O)(=O)c2ccccn2)Cc2cc(C#N)ccc21` (stereo not given), the EC50 in test [1] is 0.08 µM; in test [5], 0.093 µM. Moreover, the inhibition worked out at 92% in test [2], 51% in test [3] and 92% in test [4].

Turning to `Cn1cnc(S(=O)(=O)N(CCNC(=O)OC(C)(C)C)C2Cc3cc(C#N)ccc3N(Cc3cncn3C)C2)c1` (stereo not given), the figures for the EC50 in test [1] and in test [5] were 0.46 µM and 0.075 µM, respectively. Also, the inhibition in test [2] is 28%; in test [3], 90%; in test [4], 99%.

Consider `Cn1cncc1CN1CC(N(CCCCCC(N)=O)S(=O)(=O)c2ccccn2)Cc2cc(C#N)ccc21` (stereo not given), for which the values for the EC50 in test [1] and in test [5] were 0.3 µM and 0.25 µM, respectively. The inhibition was 4% in test [2], 32% in test [3] and 81% in test [4].

With `CCN(CC)C(=O)c1ccc2c(c1)CC(N(CC(=O)NC(C)(C)C)S(=O)(=O)c1cn(C)cn1)CN2Cc1cncn1C` (stereo not given), the EC50 in test [1] amounted to 2.8 µM; in test [5], 2.6 µM. The inhibition was 0% in test [2], 23% in test [3] and 73% in test [4].

As to `COC(=O)N1CCC(CN(C2Cc3cc(C#N)ccc3N(C(C)c3cnc[nH]3)C2)S(=O)(=O)c2ccccn2)CC1` (stereo not given), the EC50 in test [1] and in test [5] was 0.65 µM in each case. Further, the inhibition in test [2] turned out to be 12%; in test [3], 79%; in test [4], 96%.

As to `COC(=O)N1CCC(CN(C2Cc3cc(C#N)ccc3N(Cc3cncn3C)C2)S(=O)(=O)c2cn(C)c(C)n2)CC1` (stereo not given), the EC50 in test [1] came to 0.06 µM; in test [5], 0.075 µM. In addition, the inhibition in test [2] turned out to be 39%; in test [3] it was 96%; in test [4] it was 100%.

In the case of `COC(=O)N1CCC(CN(C2Cc3cc(C#N)ccc3N(Cc3cncn3C)C2)S(=O)(=O)c2ccccc2)CC1` (stereo not given), the EC50 in test [1] is 0.05 µM; in test [5], 0.07 µM. The inhibition in test [2] is 43%; in test [3], 93%; in test [4], 98%.

Consider `Cn1cncc1CN1CC(N(CCCCON2C(=O)c3ccccc3C2=O)S(=O)(=O)c2ccccn2)Cc2cc(C#N)ccc21` (stereo not given), for which the EC50 in test [1] was determined as 2.15 µM; in test [5] it was 1.43 µM. In addition, the inhibition in test [2] was 0%; in test [3] it was 32%; in test [4] it was 84%.

Consider `CC(C)OC(=O)N1CCC(CN(C2Cc3cc(C#N)ccc3N(Cc3cncn3C)C2)S(=O)(=O)c2ccccn2)CC1` (stereo not given), for which the EC50 in test [1] and in test [5] was 0.05 µM throughout. Besides, the results for the inhibition in test [2], in test [3] and in test [4] were 90%, 36% and 97%, respectively.

`Cn1cncc1CN1CC(N(Cc2ccc(S(C)(=O)=O)cc2)S(=O)(=O)c2ccccc2)Cc2cc(C#N)ccc21` (stereo not given): the EC50 in test [1] stood at 0.165 µM; in test [5], 0.33 µM. Besides, the results for the inhibition in test [2], in test [3] and in test [4] were 38%, 91% and 99%, respectively.

On to `Cn1cncc1CN1CC(N(CCn2ccc3ccccc32)S(=O)(=O)c2ccccn2)Cc2cc(C#N)ccc21` (stereo not given), for which the EC50 in test [1] was 0.37 µM; in test [5], 0.4 µM. Moreover, the results for the inhibition in test [2], in test [3] and in test [4] were 10%, 79% and 98%, respectively.

In the case of `Cn1cnc(CN2CC(N(Cc3ccc(C(F)(F)F)o3)S(=O)(=O)c3cn(C)cn3)Cc3cc(-c4ccccc4)ccc32)c1` (stereo not given), the EC50 in test [1] stood at 4.6 µM; in test [5] it was 3.5 µM. For the same molecule, the inhibition in test [2] amounted to 0%; in test [3] it was 46%; in test [4], 88%.

`Cn1cnc(S(=O)(=O)N(Cc2ccccc2C(F)(F)F)C2Cc3cc(C#N)ccc3N(Cc3cncn3C)C2)c1` (stereo not given): the EC50 in test [1] was 0.071 µM; in test [5], 0.075 µM. The values for the inhibition in test [2], in test [3] and in test [4] were 36%, 93% and 99%, respectively.

For `COC(=O)N1CCC(CN(C2Cc3cc(C#N)ccc3N(Cc3cncn3C)C2)S(=O)(=O)c2cccc3ccccc23)CC1` (stereo not given), the EC50 in test [1] worked out at 0.55 µM; in test [5], 1.7 µM. For the same molecule, the values for the inhibition in test [2], in test [3] and in test [4] were 2%, 39% and 88%, respectively.

Turning to `Cn1cncc1CN1CC(N(Cc2ccccc2F)S(=O)(=O)c2ccccn2)Cc2cc(C#N)ccc21` (stereo not given), the EC50 is 0.23 µM in test [1] and 1.25 µM in test [5]. Also, the inhibition in test [2] worked out at 19%; in test [3], 82%; in test [4], 100%.

`Cn1cncc1CN1CC(N(CC2CCN(C(=O)OCc3ccccc3)CC2)S(=O)(=O)c2ccccn2)Cc2cc(C#N)ccc21` (stereo not given): the results for the EC50 in test [1] and in test [5] were 0.55 µM and 0.65 µM, respectively. The inhibition in test [2] came out at 66%; in test [3], 13%; in test [4] it was 98%.

With `Cn1cnc(S(=O)(=O)N(Cc2ccc(S(C)(=O)=O)cc2)C2Cc3cc(C#N)ccc3N(Cc3cncn3C)C2)c1` (stereo not given), the EC50 in test [1] came out at 0.006 µM; in test [5], 0.01 µM. The inhibition was 82% in test [2], 99% in test [3] and 100% in test [4].

Consider `Cn1cncc1CN1CC(N(Cc2cccc(C(=O)O)n2)S(=O)(=O)c2ccccn2)Cc2cc(C#N)ccc21` (stereo not given), for which the EC50 in test [1] stood at 1 µM; in test [5], 0.8 µM. The figures for the inhibition in test [2], in test [3] and in test [4] were 24%, 81% and 97%, respectively.

For `Cn1cncc1CN1CC(N(Cc2ccc(S(C)(=O)=O)cc2)S(=O)(=O)c2ccccc2Cl)Cc2cc(C#N)ccc21` (stereo not given), the EC50 in test [1] was 0.4 µM; in test [5], 0.8 µM. Also, the inhibition came out at 16% in test [2], 87% in test [3] and 99% in test [4].

Regarding `Cn1cnc(S(=O)(=O)N(CC(=O)O)C2Cc3cc(C#N)ccc3N(Cc3cncn3C)C2)c1` (stereo not given), the EC50 in test [1] worked out at 0.125 µM; in test [5], 0.4 µM. Moreover, the inhibition was found to be 19% in test [2], 81% in test [3] and 97% in test [4].

On to `Cn1cnc(S(=O)(=O)N(CCc2ccsc2)C2Cc3cc(C#N)ccc3N(Cc3cncn3C)C2)c1` (stereo not given), for which the EC50 in test [1] came out at 0.0062 µM; in test [5] it was 0.0042 µM. In addition, the values for the inhibition in test [2], in test [3] and in test [4] were 86%, 100% and 100%, respectively.

For the molecule `Cn1cnc(S(=O)(=O)N(CC(=O)NC(C)(C)C)C2Cc3cc(C(=O)NC4CCCCC4)ccc3N(Cc3cncn3C)C2)c1` (stereo not given), the EC50 in test [1] came to 2.8 µM; in test [5], 2.3 µM. For the same molecule, the results for the inhibition in test [2], in test [3] and in test [4] were 5%, 17% and 66%, respectively.

On to `COC(=O)N1CCC(CN(C2Cc3cc(C#N)ccc3N(Cc3cncn3C)C2)S(=O)(=O)c2cnn(C)c2)CC1` (stereo not given), for which the EC50 in test [1] worked out at 0.042 µM; in test [5] it was 0.045 µM. Moreover, the inhibition amounted to 39% in test [2], 98% in test [3] and 100% in test [4].

With `COC(=O)N1CCC(CN(C2Cc3cc(C#N)ccc3N(Cc3cncn3C)C2)S(=O)(=O)N(C)C)CC1` (stereo not given), the EC50 came to 1.6 µM in test [1] and 2.4 µM in test [5]. The inhibition in test [2] worked out at 0%; in test [3], 19%; in test [4], 58%.

On to `CCN(C1Cc2cc(-c3ccccc3)ccc2N(Cc2cncn2C)C1)S(=O)(=O)c1cn(C)cn1` (stereo not given), for which the EC50 was 5 µM in test [1] and over 5 µM in test [5]. The inhibition in test [2] is 10%; in test [3], 29%; in test [4] it was 86%.

In the case of `Cn1cncc1CN1CC(N(CC(=O)NC(C)(C)C)S(=O)(=O)CCN2C(=O)c3ccccc3C2=O)Cc2cc(C#N)ccc21` (stereo not given), the EC50 in test [1] and in test [5] was over 5 µM throughout. The inhibition in test [2] is 14%; in test [3] it was 21%; in test [4], 60%.

In the case of `Cn1cnc(CN2CC(N(CCNC(=O)OC(C)(C)C)S(=O)(=O)c3cn(C)cn3)Cc3cc(-c4ccccc4)ccc32)c1` (stereo not given), the EC50 worked out at 2.4 µM in test [1] and 0.75 µM in test [5]. Further, the inhibition worked out at 18% in test [2], 81% in test [3] and 98% in test [4].

On to `CN(CCCCN(C1Cc2cc(C#N)ccc2N(Cc2cncn2C)C1)S(=O)(=O)c1ccccn1)C(=O)OC(C)(C)C` (stereo not given), for which the EC50 in test [1] stood at 0.32 µM; in test [5], 0.27 µM. Moreover, the values for the inhibition in test [2], in test [3] and in test [4] were 27%, 78% and 98%, respectively.

Consider `CC(=O)OCC(=O)N(Cc1ccccc1F)C1Cc2cc(C#N)ccc2N(Cc2cncn2C)C1` (stereo not given), for which the results for the EC50 in test [1] and in test [5] were 0.69 µM and 0.75 µM, respectively. In addition, the inhibition in test [2] turned out to be 0%; in test [3], 0%; in test [4], 33%.

Values taken from ChEMBL document CHEMBL1148785, “Second generation tetrahydroquinoline-based protein farnesyltransferase inhibitors as antimalarials” (J Med Chem, 2007).
